# Results gathered from unrelated publications.
# Protocols differ between the studies behind these lines.
Compound,species,medium,route,dose,notes,half-life
O=C(Nc1ccc(C(F)(F)F)cc1F)N1CCC(Cc2cccc(Oc3ccc(C(F)(F)F)cn3)c2)CC1,male Sprague-Dawley rat,blood,oral,1 mg/kg,,348 min
Cc1cnc(N2CC3(CCOCC3)C2)c(C(=O)Nc2ccc(C(=O)N3CCc4cc(C(=O)Nc5c(C)cccc5F)sc4-c4ccccc43)cc2)c1,rat,plasma,inhaled,2.7 mg/kg,single dose,204 min
N#Cc1[nH]nnc1-c1csc(-c2ccc(Cl)cc2)n1,male Sprague-Dawley rat,plasma,oral,10 mg/kg,,174 min
COc1cc2c3c(n(CCCN4CCOCC4)c(=O)c2cc1OC)-c1cc2c(cc1C3=O)OCO2,female Fischer 344 rat,plasma,intravenous,24 mg/m²,single dose,276 min
C[C@H](Nc1ncnc2[nH]cnc12)c1cc2cccc(Cl)c2c(=O)n1-c1ccccc1,male Wistar rat,plasma,oral,25 mg/kg,single dose,49.2 min
CCOC(=O)[C@@]12C[C@@H]1[C@@H](n1ccc3c(NC)nc(C#Cc4ccc(Cl)s4)nc31)[C@H](O)[C@@H]2O,male Sprague-Dawley rat,plasma,oral,3 mg/kg,,93 min
COc1nc(-c2cc(C)c(N[C@@H](C)c3cc(F)cc(F)c3)nn2)ccc1-n1cnc(C)c1,male Sprague-Dawley rat,plasma,intravenous,1 mg/kg,single dose,186 min
COc1ccc2c(Cc3ccccc3F)c3n(c(=O)c2c1OC)CCc1cc2c(cc1-3)OCO2,rat,plasma,oral,5 mg/kg,,1070 min
Oc1c(Br)cc(Cl)c2cccnc12,Sprague-Dawley rat,plasma,subcutaneous,10 mg/kg,,336 min
CCc1cc(C(=O)NC)c2nccc(N3CCc4c(cc(Cn5ccnc5)cc4-c4cn(C)nc4C(F)(F)F)C3=O)c2c1,male Sprague-Dawley rat,plasma,oral,100 mg/kg,single dose,234 min
COCCOC(=O)C1=C(C)NC(C)=C(C(=O)OC(C)C)C1c1cccc([N+](=O)[O-])c1 (stereo not shown),male Sprague-Dawley rat,plasma,oral,12 mg/kg,,450 min
Oc1c(-n2ccnn2)cnn1-c1cc(N2CCOCC2)ncn1,male rat,plasma,intravenous,5 mg/kg,,186 min
C=CC(=O)Nc1cc(Nc2nccc(Nc3cc(Cl)c(F)cc3C(C)(C)O)n2)c(OC)cc1N1CC[C@@H](N(C)C)C1,Wistar rat,plasma,intravenous,3 mg/kg,,382 min
COc1ccc2c(=O)n(C)c(-c3ccccc3)nc2c1,male Sprague-Dawley rat,plasma,oral,10 mg/kg,,44.4 min
CC(C)(O)[C@H]1CC[C@H](Nc2ccc3ncc(-c4cccc(C(F)(F)F)c4)n3n2)CC1,female Sprague-Dawley rat,plasma,oral,40 mg/kg,,246 min
CCc1nc(C(N)=O)c(Nc2ccc(N3CCC(N4CCN(C)CC4)CC3)c(OC)c2)nc1NC1CCOCC1,male Sprague-Dawley rat,plasma,oral,10 mg/kg,,860 min
O=C(Nc1cc(F)c(F)c(F)c1)c1ccc(F)c(S(=O)(=O)NCc2cccc(B(O)O)c2)c1,male Sprague-Dawley rat,plasma,oral,20 mg/kg,,64.8 min
CCNC(=O)c1nc(-c2ccc3[nH]c(-c4nc(C)no4)cc3c2)c(C)[nH]1,Sprague-Dawley rat,plasma,intravenous,1 mg/kg,,54 min
N#Cc1ccc(Nc2nc(N)cc(Oc3c(F)cc(-c4ccc(C#N)cc4)cc3F)n2)cc1,Sprague-Dawley rat,plasma,oral,5 mg/kg,,199 min
Cc1c(-c2ccccc2)cccc1N1C(=O)c2cc(CN[C@H](C(=O)O)C(C)O)c(OCc3cccc(C#N)c3)cc2C1=O (stereo partly shown),Sprague-Dawley rat,plasma,intravenous,5 mg/kg,,386 min
CNCc1cc(-c2ccccc2F)n(S(=O)(=O)c2cccnc2)c1,male Sprague-Dawley rat,plasma,oral,10 mg/kg,,60 min
CCc1cc(OC)c2nccc(N3CCc4c(cc(Cn5ccnc5)cc4-c4cn(C)nc4C(F)(F)F)C3=O)c2c1,male Sprague-Dawley rat,plasma,intravenous,3 mg/kg,,60 min
N#Cc1[nH]nnc1-c1cccc(-c2cc(F)cc(C(F)(F)F)c2)c1,male Sprague-Dawley rat,plasma,oral,10 mg/kg,,156 min
COc1ccc2c(Cc3ccccc3F)c3[n+](cc2c1OC)CCc1cc2c(cc1-3)OCO2.[Br-],rat,plasma,intravenous,5 mg/kg,,96.6 min
CNCc1cc(-c2ccccc2F)n(S(=O)(=O)c2cccnc2)c1,Sprague-Dawley rat,plasma,oral,10 mg/kg,,77.4 min
